Measurements from different studies.
Protocols differ between the studies behind these lines.
Cell line: HCT-116
Read-out: cell growth or viability

With `Cc1ccc(-c2cc(-c3ccc(Cl)c(F)c3)c3c(=O)n(C)c(=O)n(C)c3n2)cc1` the IC50 was 21.4 µM (MTT; 48 h).
The IC50 of `COc1cc2ncnc(Nc3ccc4c(c3)/C(=C/c3cccc(Cl)c3)C(=O)N4C)c2cc1OC` is reported as 8.36 µM (MTT).
For `COc1ccc(-c2cc(-c3c(OC)cccc3OC)c3c(=O)n(C)c(=O)n(C)c3n2)cc1`, the IC50 was 5.44 µM (MTT; 48 h).
`COc1cc2ncnc(N(C)c3ccc4c(c3)/C(=C/c3ccccc3)C(=O)N4C)c2cc1OC` (mixture of isomers) has an IC50 of 6.91 µM (MTT).
`O=C(O)c1ccccc1Nc1cccc(C(F)(F)F)c1` gave a GI50 of over 40 µM (CCK-8; 72 h).
`CC(=NNC(=O)COc1ccc2c(C)c(Cc3ccccc3)c(=O)oc2c1C)c1ccc(Br)cc1` has a viability of 64.3% (MTT; 0.4 µg/mL).
For `COc1ccc(-c2cc(-c3ccc(C)cc3)nc3c2c(=O)n(C)c(=O)n3C)cc1OC`, the IC50 was 20.8 µM (MTT; 48 h).
The IC50 of `COc1nc(NCc2cn(-c3ccc(C(=O)Nc4ccc(C(F)(F)F)cc4)cc3)nn2)nc(OC)n1` is reported as 0.00141 µM (MTT; 72 h).
`Cc1ccc(-c2cc(-c3ccc(Cl)c(F)c3)c3c(=O)[nH]c(=O)[nH]c3n2)cc1` gave an IC50 of 11.2 µM (MTT; 48 h).
`COc1nc(NCc2cn(-c3ccc(NC(=O)c4ccc(C)cc4)cc3)nn2)nc(OC)n1` gave an IC50 of 0.0599 µM (MTT; 72 h).
For `COc1ccc(-c2cc(-c3c(OC)cccc3OC)c3c(=O)[nH]c(=O)[nH]c3n2)cc1`, the IC50 was 29 µM (MTT; 48 h).
With `C=CC(=O)NC1CCN(c2ncc3ncnc(Nc4ccc(Oc5ccc6c(c5)ncn6C)c(C)c4)c3n2)CC1` the EC50 was 2.6 µM.
For `COc1nc(NCc2cn(-c3ccc(C(=O)Nc4ccc([N+](=O)[O-])cc4)cc3)nn2)nc(OC)n1`, the IC50 was 0.059 µM (MTT; 72 h).
With `C=CC(=O)c1cccnc1Nc1cc(C(F)(F)F)ccc1OCc1ccccc1` the GI50 was 8.72 µM (CCK-8; 72 h).
For `COc1nc(NCc2cn(-c3ccc(C(=O)Nc4ccc(Cl)cc4)cc3)nn2)nc(OC)n1`, the IC50 was 0.0329 µM (MTT; 72 h).
`Cc1ccc(-c2cc(-c3ccc(Cl)cc3)c3c(=O)n(C)c(=O)n(C)c3n2)cc1` gave an IC50 of 5.87 µM (MTT; 48 h).
The IC50 of `COc1nc(NCc2cn(-c3ccc(NC(=O)c4ccc([N+](=O)[O-])cc4)cc3)nn2)nc(OC)n1` is reported as 0.0578 µM (MTT; 72 h).
With `Cc1ccc(-c2cc(-c3ccc(N(C)C)cc3)c3c(=O)n(C)c(=O)n(C)c3n2)cc1` the IC50 was 12 µM (MTT; 48 h).
For `Cc1nc(Nc2ccc3c(c2)/C(=C/c2ccccc2C)C(=O)N3C)c2ccccc2n1`, the IC50 was 20.6 µM (MTT).
`COc1nc(NCc2cn(-c3ccc(C(=O)Nc4ccc(C)cc4)cc3)nn2)nc(OC)n1` gave an IC50 of 0.0276 µM (MTT; 72 h).
For `Cc1nc(Nc2ccc3c(c2)/C(=C/c2ccccc2C)C(=O)N3)c2ccccc2n1`, the IC50 was 9.25 µM (MTT).
The IC50 of `COc1ccc(-c2cc(-c3ccc(Br)cc3)c3c(=O)[nH]c(=O)[nH]c3n2)cc1` is reported as 7.88 µM (MTT; 48 h).
With `COc1cccc2c1C(=O)c1c(O)c3c(c(O)c1C2=O)C[C@@](O)(C(=O)CO)C[C@@H]3O[C@H]1C[C@H](N)[C@H](O)[C@H](C)O1` the IC50 was 0.83 µM (MTT; 72 h).
`Cc1nc(Nc2ccc3c(c2)C(C)(C)C(=O)N3)c2ccccc2n1` gave an IC50 of over 50 µM (MTT).
`COc1nc(NCc2cn(-c3ccc(C(=O)Nc4ccccc4)cc3)nn2)nc(OC)n1` has an IC50 of 0.00087 µM (MTT; 72 h).
For `COc1cc2ncnc(Nc3ccc4c(c3)/C(=C/c3ccccc3)C(=O)N4C)c2cc1OC`, the IC50 was 6.67 µM (MTT).
